# Screening results: PubChem BioAssay, several laboratories
# H69AR growth 86K: blocks growth of human H69AR lung tumor cells. H69AR lung tumor viability, ATP luminescence, 72 h; hits give low values. viability, % at 10 µM. 6% of 85,000 active. AID 598;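 active = viability at or below 40%; inactive = viability above 40%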;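 also: multidrug resistant small cell line overexpressing MRP-1 efflux transporter; 100% = mean luminescence of untreated control wells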
# Fibroblast inh: blocks proliferation of human lung fibroblasts; LL 47 human lung fibroblast viability, ATP luminescence; hits give low values; viability, % at 10 µM; 1.1% of 85,000 active; AID 719;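 active = viability at or below 50% in the single dose screen; inactive = viability above 50%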;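 also: compound exposure lasted 72 h before the ATP readout; 100% = median luminescence of untreated cell-only wells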
#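 Assay system: human lung fibroblast line LL 47, low passage. Input: 1,150 fibroblasts seeded per well. Times: overnight cell rest, 72 h compound treatment at 37 °C. Evaluation: % viability of median cell-only signal. Technique: luminescent ATP detection, CellTiter-Glo. Control set: cell-only wells, no compound.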
# HCT116 PTEN-null: suppresses growth of cells with PTEN deletion; 1.2% of 140,000 active; HCT116 PTEN-null viability, CellTiter-Glo, 60 h; hits give low values; viability, % at 10 µM;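 active = viability at or below a set limit, 4 SD under the median of all tested compounds, cut at about 3.7% in these data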;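 also: PTEN knockout HCT116 line with beta catenin targeted HCT116 as companion control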
# HUVEC prolif 384: human endothelial cell proliferation inhibition. HUVEC proliferation, CellTiter-Glo luminescence, 72 h; hits give low values. viability, % at 10 µM (by protocol). 1.1% of 86,000 active. AID 648;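 active = viability at or below 30%; inactive = viability above 30%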;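 also: 100% = median luminescence of DMSO-only cell control wells on each plate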
# PTK2B oligo ant: blocks oligomerization of human Pyk2 in cells | Q14289 | Q293 cells, Pyk2 FERM NanoBiT luminescence; hits give low values | z-score (the deposit names both 25 µM and 10 µM) | 0.83% of 99,000 active;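 active = Z-score of -3 or lower, scaled per plate to the spread of control and sample wells; inactive = z-score above -3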;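 also: negative z-score means lost luminescence so less FERM oligomerization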
# Target sequence (Q14289 whole entry, looked up): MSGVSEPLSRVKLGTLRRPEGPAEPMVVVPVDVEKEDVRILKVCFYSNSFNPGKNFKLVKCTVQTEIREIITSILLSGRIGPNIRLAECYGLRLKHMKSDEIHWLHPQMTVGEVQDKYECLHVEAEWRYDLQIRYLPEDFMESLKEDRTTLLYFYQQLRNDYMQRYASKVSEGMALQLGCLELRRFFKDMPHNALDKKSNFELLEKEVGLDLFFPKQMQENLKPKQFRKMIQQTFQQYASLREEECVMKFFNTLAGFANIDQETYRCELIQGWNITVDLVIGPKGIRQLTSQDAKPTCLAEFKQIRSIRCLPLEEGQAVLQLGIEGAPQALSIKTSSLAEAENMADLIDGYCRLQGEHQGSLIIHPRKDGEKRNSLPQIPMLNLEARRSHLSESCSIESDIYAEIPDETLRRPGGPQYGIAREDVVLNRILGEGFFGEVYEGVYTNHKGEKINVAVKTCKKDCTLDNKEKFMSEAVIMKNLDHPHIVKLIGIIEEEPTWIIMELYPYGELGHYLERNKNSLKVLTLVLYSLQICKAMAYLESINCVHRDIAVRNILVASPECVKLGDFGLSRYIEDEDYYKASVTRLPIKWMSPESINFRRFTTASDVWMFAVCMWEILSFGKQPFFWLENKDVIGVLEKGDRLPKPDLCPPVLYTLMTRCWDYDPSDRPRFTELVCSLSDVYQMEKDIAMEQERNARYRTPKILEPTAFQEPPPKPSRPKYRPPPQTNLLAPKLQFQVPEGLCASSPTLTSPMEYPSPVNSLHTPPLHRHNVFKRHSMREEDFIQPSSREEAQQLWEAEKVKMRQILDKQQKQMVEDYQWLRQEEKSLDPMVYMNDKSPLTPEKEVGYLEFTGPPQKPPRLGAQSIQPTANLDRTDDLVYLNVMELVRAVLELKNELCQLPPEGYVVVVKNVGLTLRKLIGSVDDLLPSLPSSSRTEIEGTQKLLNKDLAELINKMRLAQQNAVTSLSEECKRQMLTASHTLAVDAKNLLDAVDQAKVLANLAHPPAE
# HCT116 bCat-KO: beta-catenin-lacking colon tumor cell growth suppression. HCT116 beta-catenin knockout viability, CellTiter-Glo, 60 h; hits give low values. viability, % at 10 µM. 1.5% of 140,000 active;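 active = viability at or under a set limit, the compound median less 4 SD, cut at about 6% in these data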;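 also: 0% = Hyamine 1622 control at 20 µM and 100% = untreated cell control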
# The depositor's hits bear a star; . = no result shown. This is one part of a sample in which hits are shown more often than they occur.
SMILES,H69AR growth 86K,Fibroblast inh,HCT116 PTEN-null,HUVEC prolif 384,PTK2B oligo ant,HCT116 bCat-KO
Cc1ccc(S(=O)(=O)N2CCCOC2CNC(=O)C(=O)NCCc2c[nH]c3ccccc23)cc1 (configuration not stated),.,.,53.6,.,.,62.2
CCC(=O)N1c2ccc(S(=O)(=O)CCC(=O)NCc3cccs3)cc2CC1C (configuration not stated),30.4*,89.6,82.1,76.4,0.45,82.3
Cc1ccc(/C(O)=C/C(=O)C(=O)NNC(=O)C(O)(c2ccccc2)c2ccccc2)cc1,11.0*,112.3,102.1,77.6,1,92.0
O=C(Nc1ccc(Cl)cc1)Nc1nnc(CSCc2ccc(Cl)cc2)s1,.,.,27.9,.,.,30.4
COCCN1C(=O)N[C@@H](c2ccco2)C(C(C)=O)=C1C,.,.,101.5,.,.,91.7
O=C(CSc1nc(-c2ccco2)cc(C(F)(F)F)n1)Nc1ccc2c(c1)OCO2,23.8*,90.0,64.2,67.9,-0.65,67.6
O=C(N/N=C/c1ccc(O)cc1)c1[nH]c2ccc(Br)cc2c1-c1ccccc1,.,.,15.5,.,.,17.5
COc1cc(OC)cc(C(=O)Nc2nc3ccccc3[nH]2)c1,30.1*,74.1,52.5,76.9,-0.61,48.1
CC#C[C@]1(O)CC[C@H]2[C@@H]3CCC4=CC(=O)CCC4=C3[C@@H](c3ccc(N(C)C)cc3)C[C@@]21C,.,.,42.5,.,.,65.0
Cc1ccccc1OCc1nnc(SCC(=O)Nc2ccc3nc(SCC(=O)Nc4ccccc4)sc3c2)n1C,.,.,64.0,.,-0.89,59.5
COC(=O)Cn1c(=NC(=O)c2nc3ccccc3s2)sc2cc(S(N)(=O)=O)ccc21,.,.,94.2,.,.,94.8
O=C(O)C1C2C=CC(C2)C1C(=O)NCc1ccc(Cl)c(Cl)c1 (configuration not stated),.,.,95.2,.,.,91.3
COc1ccc(-n2nnnc2-c2ccccc2)cc1,19.8*,60.0,15.7,58.4,-0.43,14.1
Cc1cc(C)cc(CSCC(=O)N/N=C/c2ccc(OCC(=O)NCc3ccco3)cc2)c1,.,.,74.8,.,-3.15*,82.4
Cc1ccc(N(CC(O)Cn2c3ccccc3c3ccccc32)S(C)(=O)=O)c(C)c1 (configuration not stated),17.3*,90.3,52.9,61.2,-0.48,65.7
O=C(O)C(=O)Cc1c[nH]c2ccccc12,.,.,89.0,.,.,85.2
CC(C)c1ccc(/C=N/Nc2cc(N3CCOCC3)nc(N3CCOCC3)n2)cc1,.,.,47.4,.,.,36.6
COc1ccc(C2CC(c3ccc(OC)cc3)n3nc(NC(=O)c4ccco4)nc3N2)cc1 (configuration not stated),97.9,95.8,80.6,102.6,-3.79*,93.1
O=C1N/C(=N/N=C/c2ccccc2)SC1(c1ccccc1)c1ccccc1,83.8,99.0,97.2,101.2,0.53,92.0
COc1ccc(Nc2ncnc3ccccc23)c(OC)c1,59.2,92.1,81.0,79.3,-0.64,92.2
COc1ccccc1-n1cnc2cc(NCc3ccco3)ccc21,23.1*,53.7,15.2,63.6,0.16,12.4
Cc1ccccc1Nc1nc(N)nc(CSc2nc3ccccc3c(=O)n2CCCO)n1,75.3,96.4,62.7,87.3,-1.18,68.2
Cc1cc(C)n(-c2nc(NCC(C)O)c3c4c(sc3n2)CCCC4)n1 (configuration not stated),107.2,86.0,30.3,83.6,-1.58,22.5
Clc1ccc(CSc2nnc(-c3sccc3-n3cccc3)o2)cc1,.,.,72.1,.,-3.19*,65.5
CCCOc1ccc(C(O)C(CN2CCOCC2)c2ccccc2)cc1 (configuration not stated),101.6,94.0,98.8,103.5,1.29,95.5
SMILES,H69AR growth 86K,Fibroblast inh,HCT116 PTEN-null,HUVEC prolif 384,PTK2B oligo ant,HCT116 bCat-KO
CC/C(O)=C(\C#N)c1nnc2n1CCCCC2,104.1,100.9,90.5,98.1,0.18,89.7
Cc1cnnn1-c1ccc(C(=O)CCl)cc1,0.0*,53.7,89.5,65.3,0.09,78.2
CCN(CC)c1ccc(NC(=O)c2cccc(OC)c2)c(C)c1,18.7*,72.2,23.2,55.3,-1.3,19.6
CCCCCCc1cc2cc(-c3nnc(-c4ccccc4O)o3)c(=O)oc2cc1O,.,.,0.7*,.,-1.66,0.7*
CCOCCCNC(=O)C(NC(=O)c1ccc(NC(C)=O)cc1)c1ccc(OC)cc1 (configuration not stated),.,.,96.7,.,.,96.6
CCCCOc1ccccc1NC(=O)Cn1c(-c2nonc2N)nc2ccccc21,.,.,1.6*,.,1.06,1.8*
O=[N+]([O-])c1cc(/C=N/Nc2nc3ccccc3[nH]2)c(O)cc1O,.,.,6.1,.,.,5.2*
CCCC(=O)Nc1sc2c(c1C#N)CCCCC2,98.7,100.5,1.0*,82.3,2.15,0.9*
c1ccc(-c2cc3c(nn2)CCc2nonc2-3)cc1,91.7,108.1,89.3,105.6,-0.07,94.4
Cc1cc(-n2[nH]c(C)c(C)c2=O)nc(-c2ccccc2O)n1,16.0*,66.3,13.1,76.3,-0.34,17.6
CC1=NOC(=O)/C1=C\c1ccc(-c2cc(Cl)ccc2Cl)o1,2.0*,6.3*,2.5*,8.2*,0.98,3.0*
Cc1cc(C)nc(-n2nc(C)cc2Nc2ccccc2)n1,10.4*,77.3,45.1,78.3,-0.82,39.6
COc1ccc(-c2cc3ccccc3oc2=O)cc1NC(=O)c1ccc(Br)o1,31.6*,90.4,67.5,47.8,-1.24,74.0
Cc1cccc(-n2ncc3c(N4CCC5(CC4)OCCO5)ncnc32)c1,33.5*,88.3,.,114.8,.,.
CCc1cccc(CC)c1NC(=O)COC(=O)c1cccc(S(=O)(=O)N2CCc3ccccc3C2)c1,.,.,68.7,.,.,72.2
O=C(CN1CCCC1)Nc1ccccc1Cl,97.2,104.6,91.8,99.2,0.63,96.0
COc1cc2nc(NCCN3CCOCC3)n3nc(-c4ccccc4)nc3c2cc1OC,65.5,106.5,.,82.9,.,.
CCOC(=O)CCC(=O)N1CCNC(=O)C1,95.5,106.0,98.2,123.0,.,88.5
Cc1cc(NC(=O)c2ccc3nc(-c4ccccc4)c(-c4ccccc4)nc3c2)no1,16.2*,17.6*,51.1,48.7,-0.24,50.9
Cc1c(Br)cc(C(=O)NC2CCCCC2)c(C)c1C,87.9,88.7,88.9,103.0,1.09,81.8
O=[N+]([O-])c1ccc(Cl)cc1Sc1cccc2cccnc12,78.2,82.0,92.2,90.5,-0.61,96.2
